Data taken from publication PMC4819167 (Biochemistry, 2016).

Tests used:
HSV-1 = conditions: at noncytotoxic concentrations; cited from earlier work
HSV-2 = conditions: at noncytotoxic concentrations; cited from earlier work
pUL15C [1] = biological target: T1, pUL15C (Human herpesvirus 1, UniProt P04295); experiment: Dual-probe fluorescence assay of pUL15C nuclease activity; assay type: biochemical
pUL15C [2] = biological target: T1, pUL15C; experiment: Michaelis-Menten kinetic analysis with the dual-probe fluorescence assay; assay type: biochemical, herpes simplex virus
pUL15C [3] = biological target: T1, pUL15C; experiment: Yonetani-Theorell analysis of pUL15C nuclease inhibition; assay type: biochemical; conditions: compound 21 0-0.4 μM, raltegravir 0-2.0 μM, substrate 250 nM
pUL15C [4] = biological target: T1, pUL15C; experiment: Differential scanning fluorimetry; assay type: binding; conditions: wild-type pUL15C, DSF
Method in brief: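 Binding read by thermal shift: test compound added from a 1 mM DMSO stock to 1.6 µM pUL15C in 20 mM HEPES (pH 7.5), 10 mM MgCl₂, 100 mM NaCl and SYPRO Orange (1:2000). Heated 30 to 80 °C in 0.2 °C steps. Fluorescence was read at ex 483 / em 568 nm, ΔTm was derived from melt curves, and runs were in duplicate.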

pUL15C [5] = biological target: T1, pUL15C; experiment: pUL15C nuclease activity on supercoiled plasmid, agarose gel electrophoresis; assay type: biochemical, herpes simplex virus
Lys700Ala pUL15C = Lys700Ala pUL15C (Human herpesvirus 1, UniProt P04295, K700A); experiment: Differential scanning fluorimetry; assay type: binding, herpes simplex virus; conditions: DSF, 20 μM β-thujaplicinol
DNase I = DNase I (Bos taurus, UniProt P00639); experiment: DNase I cleavage of substrate 21D/33D; assay type: biochemical; conditions: 1 mM Mn2+, 20 μM compound
Chain of DNase I (P00639 23-282): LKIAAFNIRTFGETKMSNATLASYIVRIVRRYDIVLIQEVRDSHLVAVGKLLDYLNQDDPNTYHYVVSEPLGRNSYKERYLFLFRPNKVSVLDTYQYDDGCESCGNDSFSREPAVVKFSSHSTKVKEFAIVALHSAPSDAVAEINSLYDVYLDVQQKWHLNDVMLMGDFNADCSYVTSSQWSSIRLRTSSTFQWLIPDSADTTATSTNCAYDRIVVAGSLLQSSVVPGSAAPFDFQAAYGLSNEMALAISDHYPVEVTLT

IC50 (pUL15C [1]) [nM] | decrease of the Tm of pUL15C (destabilizing effect) (pUL15C [4]) [°C] | Molecule | replication of wild-type and ACV-resistant HSV-1 (HSV-1) | replication of wild-type and ACV-resistant HSV-2 (HSV-2) | also measured
– | – | manicol | suppress replication | suppress replication | –
1100 ± 90 | – | C[C@@H]1CCO[C@H]2Cn3cc(C(=O)NCc4ccc(F)cc4F)c(=O)c(O)c3C(=O)N12 [dolutegravir] | – | – | –
– | ~0.5 | CCN1C[C@H](C)n2c(c(O)c3c(=O)n(Cc4ccc(F)c(Cl)c4)nc(C(=O)NC)c32)C1=O [MK2048] | – | – | IC50 (pUL15C [1]; read-out: IC50, pUL15C nuclease activity, dual-probe fluorescence assay, 0.3 μM pUL15C, 250 nM DNA duplex, 1 mM MnCl2, 37 °C, triplicate): > 10000 nM
> 10000 | ~0.5 | COc1cc2c(cc1Cc1cccc(Cl)c1F)c(=O)c(C(=O)O)cn2[C@H](CO)C(C)C [elvitegravir] | – | – | –
– | – | CC(C)c1ccc(O)c(=O)c(O)c1 [β-thujaplicinol] | suppress replication | suppress replication | IC50 (pUL15C [5]): 2000 nM; increase of Tm of the Lys700Ala mutant (Lys700Ala pUL15C): 4.30 °C; inhibition of DNase I cleavage of substrate 21D/33D (DNase I): insensitive to inhibition

Molecule | IC50 (pUL15C [1]) [nM] | decrease of the Tm of pUL15C (destabilizing effect) (pUL15C [4]) [°C] | replication of wild-type and ACV-resistant HSV-1 (HSV-1) | replication of wild-type and ACV-resistant HSV-2 (HSV-2) | also measured
Cc1nnc(C(=O)NC(C)(C)c2nc(C(=O)NCc3ccc(F)cc3)c(O)c(=O)n2C)o1 [raltegravir] | 390 ± 50 | – | – | – | Ki (pUL15C [2]): 1000 ± 100 nM; mode of pUL15C inhibition (pUL15C [2]; Lineweaver-Burke plot): noncompetitively inhibits; binding-site overlap of compound 21 and raltegravir (Yonetani-Theorell plot) (pUL15C [3]): mutually exclusive
